Legend:
Type in all cases: functional
Mus musculus [1] = experiment: L-1210 mouse leukemia life prolongation activity was measured as T/C (mean survival time of treated animals divided by the mean survival time of the controls times 100) at dose 80 mg/kg
In short: (§1)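 In vivo L-1210 leukemia in mice, run by NCI contractors by standard procedures. Two intraperitoneal doses given, on day 1 and day 5 of the study. Readout is mean survival time of treated animals over that of controls, ×100 (T/C).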

Mus musculus [2] = experiment: L-1210 mouse leukemia life prolongation activity was measured as T/C (mean survival time of treated animals divided by the mean survival time of the controls times 100) at dose 40 mg/kg; in short: as §1
Mus musculus [3] = experiment: L-1210 mouse leukemia life prolongation activity was measured as T/C (mean survival time of treated animals divided by the mean survival time of the controls times 100) at dose 10 mg/kg; in short: as §1
Mus musculus [4] = experiment: L-1210 mouse leukemia life prolongation activity was measured as T/C (mean survival time of treated animals divided by the mean survival time of the controls times 100) at dose 20 mg/kg; in short: as §1
Mus musculus [5] = experiment: L-1210 mouse leukemia life prolongation activity was measured as T/C (mean survival time of treated animals divided by the mean survival time of the controls times 100) at dose 2.5 mg/kg; in short: as §1
Mus musculus [6] = experiment: L-1210 mouse leukemia life prolongation activity was measured as T/C (mean survival time of treated animals divided by the mean survival time of the controls times 100) at dose 5 mg/kg; in short: as §1
Mus musculus [7] = experiment: L-1210 mouse leukemia life prolongation activity was measured as T/C (mean survival time of treated animals divided by the mean survival time of the controls times 100) at dose 1.25 mg/kg; in short: as §1
Mus musculus [8] = experiment: L-1210 mouse leukemia life prolongation activity was measured as T/C(mean survival time of treated animals divided by the mean survival time of the controls times 100) at dose 2.5 mg/kg; in short: as §1

| SMILES | T/C (Mus musculus [1]) | T/C (Mus musculus [2]) | T/C (Mus musculus [3]) | T/C (Mus musculus [4]) | T/C (Mus musculus [5]) | T/C (Mus musculus [6]) | T/C (Mus musculus [7]) | T/C (Mus musculus [8]) |
| --- | --- | --- | --- | --- | --- | --- | --- | --- |
| CC[C@@](O)(C(=O)[O-])c1cc2n(c(=O)c1CO)Cc1cc3ccccc3nc1-2.[Na+] | 215 | 181 | 126 | 167 |  |  |  |  |
| CC[C@]1(O)C(=O)OCc2c1cc1n(c2=O)Cc2cc3ccccc3nc2-1 |  |  | 118 | 132 | 114 | 114 |  |  |
| CC[C@@]1(O)C(=O)OCc2c1cc1n(c2=O)Cc2cc3ccccc3nc2-1 [CAMPTOTHECIN] |  |  | 250 |  |  | 185 | 129 | 147 |

— ChEMBL document CHEMBL1123574, “Plant antitumor agents. 28. Resolution of a key tricyclic synthon, 5'(RS)-1,5-dioxo-5'-ethyl-5'-hydroxy-2'H,5'H,6'H-6'-oxopyrano[3' ,4'- f]delta 6,8-tetrahydro-indolizine: total synthesis and antitumor activity of 20(S)- and 20(R)-camptothecin” (1987)
